This is an account of results in ChEMBL document CHEMBL1122245, “Synthesis and antiviral activity of distamycin A analogues: substitutions on the different pyrrole nitrogens and in the amidine function” (1983).

Assay [1] relates to Avian myeloblastosis virus reverse transcriptase (Avian myeloblastosis virus). Kind of assay: Percent inhibition against AMV reverse transcriptase when (dC)n-(dG)12-18 sequence was used as template at 50 uM concentration.
The test system of assay [2] is Human alphaherpesvirus 1. Kind of assay: (§1) Percent inhibition of cellular growth against HSV-1 cells at 200 uM concentration. The assay is classed as functional. To be noted: Human alphaherpesvirus 1, HSV-1. The method, boiled down:
(§2)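 Toxicity taken as the reduction in Vero cell proliferation over 48 h.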

The nature of assay [3]: Percent inhibition against DNA polymerase alpha when activated DNA was used as template at 10 uM concentration. In short, it runs like this:
(§3)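 Commercial cellular DNA polymerase α (2.5 units/mL) was run in 100 mM Tris-HCl pH 8.0 with 3 mM MgCl2, 1 mM DTT, 40 μg BSA, 100 μM dATP/dCTP/dGTP, ~10 μM [3H]dTTP and 200 μg/mL activated DNA. Incubation was at 37 °C. Values are duplicate means, and inhibition under 5% was taken as not significant.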

Assay [4] concerns Human alphaherpesvirus 1. The experiment in a line: Inhibitory effect against HSV-1 plaque formation at a concentration of 200 uM. The assay is classed as functional. The settings on record: at 200 µM.
Assay [5] has as its system Nucleic Acid. The experiment in a line: Percent inhibition against DNA polymerase alpha when (dT)n-(rA)12-18 sequence was used as template at 50 uM concentration. It is filed as nucleic-acid assay. The method, boiled down: (§4)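 Cellular DNA polymerase α (2.5 units/mL) was run in Tris-HCl pH 8.0 buffer with MgCl2, DTT and BSA at 37 °C. Values are duplicate means, and inhibition under 5% was taken as not significant.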

In assay [6] the test system is HSV-1. Kind of assay: Percent inhibition of DNA polymerase activity in HSV-1 cell lines at a concentration of 10 uM. The settings on record: at 10 µM. It is filed as cell-based. The method, boiled down:
(§5)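 HSV-1 DNA polymerase was isolated from Vero cells infected with HSV-1 strain C42. It was assayed with [3H]dTTP as labelled substrate and activated calf thymus DNA at 200 μg/mL. Values are averages of duplicate assays, and inhibition under 5% was taken as not significant.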

Assay [7] deals with HSV-1. The experiment in a line: Percent inhibition of DNA polymerase activity in HSV-1 cell lines at a concentration of 50 uM. It is filed as cell-based. The settings on record: at 50 µM. In short, it runs like this:
as §5

The subject of assay [8] is Avian myeloblastosis virus reverse transcriptase (Avian myeloblastosis virus). Kind of assay: Percent inhibition against AMV reverse transcriptase when (rC)n-(dG)12-18 sequence was used as template at 50 uM concentration.
Assay [9] is described as follows: Percent inhibition against DNA polymerase alpha when activated DNA was used as template at 50 uM concentration. In short, it runs like this:
as §3

In assay [10] the test system is Avian myeloblastosis virus reverse transcriptase (Avian myeloblastosis virus). The experiment in a line: Percent inhibition against AMV reverse transcriptase when (dT)n-(rA)12-18 sequence was used as template at 50 uM concentration.
The test system of assay [11] is Nucleic Acid. Kind of assay: Percent inhibition against DNA polymerase alpha when (dT)n-(rA)12-18 sequence was used as template at 10 uM concentration. The assay is classed as nucleic-acid assay. The method, boiled down:
as §4

Assay [12] deals with unidentified influenza virus. It is filed as functional. To be noted: at 200 µM.
Assay [13] relates to Human alphaherpesvirus 1. The experiment in a line: Inhibitory effect against HSV-1 plaque formation at a concentration of 50 uM. It is filed as functional. In short, it runs like this: (§6)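 HSV-1 strain C42 plaque formation in Vero cells, with compound added to parallel cultures. Values are averages of duplicate cell cultures.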
For assay [14], the system named is Human alphaherpesvirus 1. The experiment in a line: Percent reduction in HSV-1 yield at 10 uM concentration. The assay is classed as functional. In short, it runs like this: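 HSV-1 strain C42 yield from Vero cells, measured by virus titration. Compounds were added to parallel cultures, and values are averages of duplicate cultures. Inhibition below 50% was not considered significant.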

The subject of assay [15] is Human alphaherpesvirus 1. Kind of assay: Inhibitory effect against HSV-1 plaque formation at a concentration of 100 uM. The assay is classed as functional. The method, boiled down:
as §6

In assay [16] the test system is Human alphaherpesvirus 1. Kind of assay: Percent inhibition of cellular growth against HSV-1 cells at 10 uM concentration. To be noted: Human alphaherpesvirus 1, HSV-1. It is filed as functional. The method, boiled down:
as §2

Assay [17] deals with Human alphaherpesvirus 1. The experiment in a line: Percent inhibition of cellular growth against Vero cells at 100 uM concentration. It is filed as functional. The settings on record: Human alphaherpesvirus 1, HSV-1. The method, boiled down: as §2
Assay [18] has as its system Human alphaherpesvirus 1. The experiment in a line: Inhibitory effect against HSV-1 plaque formation at a concentration of 10 uM. It is filed as functional. In short, it runs like this: as §6
For assay [19], the system named is unidentified influenza virus. Kind of assay: Inhibitory effect against influenza virus plaque formation at a concentration of 100 uM. The assay is classed as functional. In short, it runs like this:
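Plaque inhibition of influenza A strain Victoria in MDCK cells. Values are averages of duplicate cell cultures.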

The test system of assay [20] is Human alphaherpesvirus 1. Kind of assay: Percent inhibition of cellular growth against HSV-1 cells at a concentration of 200 uM. The assay is classed as functional. The settings on record: Human alphaherpesvirus 1, HSV-1. The method, boiled down:
as §2

Assay [21] concerns Human alphaherpesvirus 1. The experiment in a line: Inhibitory effect against HSV-1 plaque formation at a concentration of 1 uM. It is filed as functional. In short, it runs like this: as §6
The subject of assay [22] is Human alphaherpesvirus 1. The experiment in a line: Inhibitory effect against HSV-1 plaque formation at a concentration of 5 uM. It is filed as functional. In short, it runs like this: as §6
Assay [23] deals with Human alphaherpesvirus 1. Described as §1. The assay is classed as functional. To be noted: Human alphaherpesvirus 1, HSV-1. The source holds these as a separate data set.

Consider `Br.Cn1cc(NC(=O)c2cc(NC(=O)c3cc(NC(=O)c4cc(NC(=O)c5cc(NC=O)cn5C)cn4C)cn3C)cn2C)cc1C(=O)NCCC(=N)N`, for which the inhibition in [1] is below 5%; in [3], 17%; with Nucleic Acid [5] it was 56%; in the assay with HSV-1 [6] it was 56%; in the assay on HSV-1 [7] it was 91%; in assay [8], below 5%. Further, the inhibition in assay [9] amounted to 50%; in assay [10], 39%; with Nucleic Acid [11], 20%. The molecule further displayed an inhibition at 200 µM in the assay with Human alphaherpesvirus 1 [2] of 10%. Further, the Reduction is reported as below 50% with Human alphaherpesvirus 1 [4] and 65% in assay [12].
With `Br.Cn1cc(NC(=O)c2cc(NC(=O)c3cc(NC=O)c[nH]3)cn2C)cc1C(=O)NCCC(=N)N`, the inhibition in [1] is below 5%; in [3] it was 31%; with Nucleic Acid [5], 82%; with HSV-1 [6], 54%; in the assay with HSV-1 [7] it was 89%; in assay [8], below 5%. The inhibition in assay [9] came to 45%; in assay [10] it was 18%; in the assay on Nucleic Acid [11], 58%. In addition, the Reduction with Human alphaherpesvirus 1 [13] is 90%; with Human alphaherpesvirus 1 [14] it was 98%; with Human alphaherpesvirus 1 [15] it was above 90%; in the assay with Human alphaherpesvirus 1 [18], 60%; in assay [12], 75%. Moreover, the inhibition at 10 µM with Human alphaherpesvirus 1 [16] is 30%. In addition, the inhibition at 100 µM in the assay with Human alphaherpesvirus 1 [17] amounted to 50%.
Regarding `Br.CCn1cc(NC=O)cc1C(=O)Nc1cc(C(=O)Nc2cc(C(=O)NCCC(=N)N)n(C)c2)n(C)c1`, the inhibition in assay [1] was below 5%; in [3], 29%; with Nucleic Acid [5], 85%; with HSV-1 [6], 48%; in the assay on HSV-1 [7], 83%; in assay [8] it was below 5%. Moreover, the values for the inhibition (in assay [9]; in assay [10]; with Nucleic Acid [11]) were 42%, 11% and 60%, respectively. In the assay on Human alphaherpesvirus 1 [2], this molecule displayed an inhibition at 200 µM of 50%. The results for the Reduction (in the assay on Human alphaherpesvirus 1 [4]; in assay [12]) were 50% and below 50%, respectively.
With `Br.CNC(=N)CCNC(=O)c1cc(NC(=O)c2cc(NC(=O)c3cc(NC=O)cn3C)cn2C)cn1C`, the inhibition is below 5% in assay [1]; 27% in assay [3]; 76% in the assay with Nucleic Acid [5]; 45% in the assay with HSV-1 [6]; 76% in the assay on HSV-1 [7]; below 5% in [8]. Further, the inhibition in assay [9] was found to be 38%; in [10] it was 12%; with Nucleic Acid [11], 50%. Moreover, the Reduction (in assay [19]; in the assay on Human alphaherpesvirus 1 [4]) was below 50% in each case.
For `Br.CCn1cc(NC(=O)c2cc(NC=O)cn2C)cc1C(=O)Nc1cc(C(=O)NCCC(=N)N)n(C)c1`, the inhibition in [1] was below 5%; in [3] it was 23%; in the assay on Nucleic Acid [5] it was 64%; with HSV-1 [6] it was 48%; in the assay with HSV-1 [7] it was 83%; in [8], below 5%. Moreover, the inhibition worked out at 34% in [9], 8% in assay [10] and 31% in the assay on Nucleic Acid [11]. In addition, the inhibition at 200 µM in the assay on Human alphaherpesvirus 1 [20] is 10%. Moreover, the Reduction (in the assay on Human alphaherpesvirus 1 [4]; in [12]) was below 50% in each case.
Regarding `Br.CN(C)C(=N)CCNC(=O)c1cc(NC(=O)c2cc(NC(=O)c3cc(NC=O)cn3C)cn2C)cn1C`, the inhibition in assay [1] was below 5%; in assay [3] it was 29%; in the assay with Nucleic Acid [5] it was 80%; in the assay on HSV-1 [6] it was 44%; in the assay on HSV-1 [7] it was 81%; in assay [8], below 5%. Moreover, the inhibition in assay [9] was found to be 41%; in assay [10] it was 15%; in the assay with Nucleic Acid [11], 56%. Further, the Reduction in [19] is listed as 50%; with Human alphaherpesvirus 1 [4] it was below 50%. In the assay on Human alphaherpesvirus 1 [2], the inhibition at 200 µM stood at 0%.
With `Br.Cn1cc(NC=O)cc1C(=O)Nc1cc(C(=O)Nc2c[nH]c(C(=O)NCCC(=N)N)c2)n(C)c1`, the inhibition is below 5% in [1]; 27% in [3]; 75% with Nucleic Acid [5]; 57% in the assay on HSV-1 [6]; 83% with HSV-1 [7]; below 5% in [8]. Besides, the inhibition in [9] worked out at 37%; in assay [10], 17%; in the assay on Nucleic Acid [11], 45%. The Reduction in assay [19] is listed as below 50%; with Human alphaherpesvirus 1 [21] it was below 50%; in the assay on Human alphaherpesvirus 1 [14], 99%; in the assay on Human alphaherpesvirus 1 [22], 85%; in the assay on Human alphaherpesvirus 1 [18], above 90%. In the assay on Human alphaherpesvirus 1 [16], this molecule showed an inhibition at 10 µM of 60%.
`Br.CCn1cc(NC(=O)c2cc(NC(=O)c3cc(NC=O)cn3C)cn2C)cc1C(=O)NCCC(=N)N` showed an inhibition at 200 µM with Human alphaherpesvirus 1 [23] of 10%. Further, the inhibition was below 5% in assay [1]; 26% in assay [3]; 73% with Nucleic Acid [5]; 52% in the assay with HSV-1 [6]; 83% with HSV-1 [7]; below 5% in assay [8]. In addition, the inhibition in assay [9] was found to be 35%; in [10] it was 11%; in the assay with Nucleic Acid [11] it was 40%. The Reduction (in the assay with Human alphaherpesvirus 1 [4]; in assay [12]) was below 50% throughout.
On to `Br.CCn1cc(NC(=O)c2cc(NC(=O)c3cc(NC=O)cn3CC)cn2CC)cc1C(=O)NCCC(=N)N`, for which the inhibition in [1] was below 5%; in assay [3], 29%; in the assay on Nucleic Acid [5], 75%; in the assay with HSV-1 [6], 47%; with HSV-1 [7], 80%; in assay [8] it was below 5%. Moreover, the inhibition in assay [9] was determined as 39%; in assay [10], 9%; in the assay with Nucleic Acid [11] it was 58%. Moreover, the Reduction (in the assay with Human alphaherpesvirus 1 [4]; in assay [12]) was below 50% each time.
Take `Br.Cn1cc(NC(=O)c2cc(NC(=O)c3cc(NC=O)cn3C)cn2C)cc1C(=O)NCCC(=N)N`: the Reduction in [19] is given as above 50%; in the assay on Human alphaherpesvirus 1 [4], 55%; in the assay with Human alphaherpesvirus 1 [14], 27%. Besides, the inhibition amounted to 31% in assay [3]; 82% in the assay with Nucleic Acid [5]; 49% in the assay on HSV-1 [6]; 83% in the assay with HSV-1 [7]; 40% in [9]; 58% in the assay with Nucleic Acid [11].
Consider `Br.Cn1cc(NC(=O)c2cc(NC(=O)c3cc(NC=O)cn3C)c[nH]2)cc1C(=O)NCCC(=N)N`, for which the inhibition in assay [1] was below 5%; in assay [3] it was 29%; in the assay on Nucleic Acid [5], 80%; in the assay with HSV-1 [6] it was 55%; in the assay with HSV-1 [7] it was 88%; in assay [8] it was below 5%. Further, the results for the inhibition (in assay [9]; in assay [10]; in the assay with Nucleic Acid [11]) were 41%, 13% and 55%, respectively. The Reduction in the assay on Human alphaherpesvirus 1 [13] is 90%; with Human alphaherpesvirus 1 [14] it was 92%; in the assay with Human alphaherpesvirus 1 [18], below 50%; in assay [12] it was below 50%. The molecule further yielded an inhibition at 10 µM in the assay on Human alphaherpesvirus 1 [16] of 25%.
